Source: ChEMBL document CHEMBL1154986, “New anti-malarial phenylpropanoid conjugated iridoids from Morinda morindoides” (Bioorg Med Chem Lett, 2010)
≈ marks a conversion by molar mass, not a printed value.

Tests used:
Plasmodium falciparum = test: Antimalarial activity against cycloguanil-resistant Plasmodium falciparum CDC1 assessed as inhibition of ring stage parasitaemia after 48 hrs by Giemsa staining; assay type: functional, organism-based; details: CDC1, 48 h
Method in brief: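 Sorbitol-synchronized ring-stage culture (0.5% parasitemia, 4% hematocrit type O human RBC) in RPMI 1640 with 10% heat-inactivated type O human serum, HEPES, glutamine, NaHCO3, hypoxanthine, gentamycin; 5% CO2/5% O2/90% N2, 37 °C. Samples from DMSO stock diluted in medium, 1% DMSO final; 48 h. Proliferation counted on Giemsa thin films, 10,000 erythrocytes per film, triplicate. Quinine as control.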

[1] = Cytotoxicity against human KB-3-1 cells at 150 uM after 72 hrs by MTT assay; assay type: cell-based; details: read-out: GI
[2] = Cytotoxicity against human KB-3-1 cells after 72 hrs by MTT assay; assay type: cell-based; details: KB 3-1, 72 h
Method in brief: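 KB-3-1 cells grown in RPMI 1640 with 10% newborn calf serum, glutamine, kanamycin, 5% CO2, 37 °C. 1.0 × 10^4 cells per well, then sample added in medium containing 2% DMSO; 72 h at 37 °C. MTT (2 mg/mL in PBS) added afterwards; growth inhibition from absorbance at 540 nm. Mitomycin C as positive control.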

Structure (SMILES) | IC50 (Plasmodium falciparum) | inhibition at 72 h, 150 µM [1] [%] | IC50 [2] [µg/mL] | IC90 (Plasmodium falciparum) [µg/mL]
COC(=O)C1=CO[C@@H](O[C@@H]2O[C@H](COC(C)=O)[C@@H](O)[C@H](O)[C@H]2O)[C@H]2[C@@H]1C=C[C@@]21C=C([C@H](O)c2ccc(O)c(OC)c2)C(=O)O1 | 100 nM | 9.3 |  | 
COC(=O)C1=CO[C@@H](O[C@@H]2O[C@H](COC(C)=O)[C@@H](O)[C@H](O)[C@H]2O)[C@H]2[C@@H]1C=C[C@@]21C=C([C@H](O)c2ccc(O)cc2)C(=O)O1 | 4100 nM | 4.3 |  | 
COC(=O)C1=CO[C@@H](O[C@@H]2O[C@H](CO)[C@@H](O)[C@H](O)[C@H]2O)[C@H]2[C@@H]1C=C[C@@]21C=C([C@H](O)c2ccc(O)c(OC)c2)C(=O)O1 | 21900 nM | 13.1 |  | 
COC(=O)C1=CO[C@@H](O[C@@H]2O[C@H](CO)[C@@H](O)[C@H](O)[C@H]2O)[C@H]2[C@@H]1C=C[C@@]21C=C([C@H](O)c2ccc(O)cc2)C(=O)O1 | 800 nM | 13.4 |  | 
COC(=O)C1=CO[C@@H](O[C@@H]2O[C@H](CO)[C@@H](O)[C@H](O)[C@H]2O)[C@H]2[C@@H]1C=C[C@@]21C=C(C(=O)c2ccc(O)c(OC)c2)C(=O)O1 [DEHYDROMETHOXYGAERTNEROSIDE] | 40 nM | 6.1 |  | 
CO[C@@]12[C@H](COC(N)=O)C3=C(C(=O)C(C)=C(N)C3=O)N1C[C@@H]1N[C@@H]12 [MITOMYCIN] |  |  | 0.1 (≈ 0.299 µM) | 
C=C[C@H]1CN2CC[C@H]1C[C@H]2[C@H](O)c1ccnc2ccc(OC)cc12 [QUININE] | 0.04 µg/mL |  |  | 0.09 (≈ 0.277 µM)
